From PubChem BioAssay
Ecoli WT expand: growth inhibitors of wild-type E. coli, primary screen, strain BW25113, expanded library, OD600; OD600 absorbance; growth inhibition, % at 100 µM; 0.15% of 98,000 active;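 active means growth inhibition above about 50% at one test dose, limit read from the data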;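 further: growth measured after 20 h incubation at 37 °C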
D1 allo mod: D1 CRE-luciferase signal change, two-sided – cell-based, HEK293 D1, dopamine EC30, D1 allosteric modulator project, primary screen. 5.9% of 58,000 active. D(1A) dopamine receptor (Homo sapiens), P21728. dopamine EC30 potentiation; actives deviate in either direction. B-score at 10 µM;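 active means luminescence count or its row- and column-corrected plate score outside the 99.7% band of the plate's sample wells, on either side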
Target sequence (P21728 whole entry, looked up): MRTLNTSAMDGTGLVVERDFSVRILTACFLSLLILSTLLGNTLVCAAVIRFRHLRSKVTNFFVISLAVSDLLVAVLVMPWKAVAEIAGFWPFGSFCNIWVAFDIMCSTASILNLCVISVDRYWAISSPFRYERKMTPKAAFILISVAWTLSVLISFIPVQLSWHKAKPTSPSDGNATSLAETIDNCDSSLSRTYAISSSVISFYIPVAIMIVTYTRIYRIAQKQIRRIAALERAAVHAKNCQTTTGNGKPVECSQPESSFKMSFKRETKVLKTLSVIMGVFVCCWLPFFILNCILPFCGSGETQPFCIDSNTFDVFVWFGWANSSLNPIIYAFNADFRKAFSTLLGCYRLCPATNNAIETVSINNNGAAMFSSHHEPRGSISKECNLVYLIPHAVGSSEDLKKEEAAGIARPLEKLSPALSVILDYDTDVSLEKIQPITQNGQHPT
PostGolgi ctrl: growth inhibition of yeast control strain, primary screen, counter-screen for post-Golgi transport modulator project; efflux-deficient yeast background strain, growth absorbance A615, 16 h; inhibition, % at 10 µM; 5% of 98,000 active
hDAT+cocaine: changed hDAT dopamine uptake under cocaine IC80, either direction, primary screen, cocaine antagonist project, cell-based, LLC-PK1 hDAT, [14C]-dopamine uptake, MLSMR; Sodium-dependent dopamine transporter (Homo sapiens), Q01959; LLC-PK1 hDAT cells, [14C]-dopamine uptake with cocaine IC80; actives deviate in either direction; 1.3% of 110,000 active; B-score at 10 µM;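 active means Z score or B-score, a plate-position-corrected score, falls beyond the plate's 99.7% confidence bounds, in either direction; inactive means both scores lie inside the 99.7% bounds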;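 further: scored against the spread of the other compound wells on the same plate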
PostGolgi yeast: phenotypic screen on post-Golgi transport, primary screen; post-Golgi transport phenotypic cell assay; inhibition, % at 10 µM; 0.9% of 98,000 active; AID 739, 2007;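 further: yeast cells grown in 1536-well plates; yeast grown about 18 h at 30C before absorbance read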
tolC growth inh: growth inhibitors of E. coli tolC mutant, primary screen, strain BW25113 ΔtolC::kan, 384-well; OD615; growth inhibition, % at 10 µM (by protocol); 2.2% of 65,000 active; AID 573, 2007;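 active means growth inhibition at or above a cutoff equal to the mean over every tested compound plus 3 SD, cut at about 60% in these data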;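 further: growth measured after 20 h incubation at 37 °C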
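Test system: E. coli BW25113 ΔtolC::kan bacteria | Medium: Kanamycin-containing LB broth (50 µg/mL) | Dosing: One dose of 10 µM final | Times: 20 h incubation with compound, 37 °C | Detection: Optical density read at 615 nm | Read-out basis: Percent growth inhibition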
D1 PAM confirm: D1 receptor positive allosteric modulators, retest, confirmation, cell-based, HEK293 D1, CRE-luciferase, duplicate; luminescence at 10 µM; dopamine EC30 potentiation; active compounds read high; shares compounds with D1 allo mod; 88% of 2,200 active;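 active means luminescence in either of two replicates above the same-plate mean plus 3 SD of the low-dose dopamine control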
D1 ag no DA: D1 receptor agonism without dopamine, confirmation, mechanism study for D1 allosteric modulator project, cell-based, HEK293 D1, CRE-luciferase, secondary assay 1; shares compounds with D1 allo mod; luminescence, no dopamine; active compounds read high; luminescence at 10 µM; 0.8% of 1,900 active; AID 646, 2007; in the data active means luminescence above about 3900
Isoprot counter: counter-screen for D1 modulators: isoproterenol response in HEK293 cells | shares compounds with D1 allo mod | HEK293 D1 CRE-luciferase, isoproterenol EC30 counter-screen | calls only at 10 µM | 63% of 2,200 active | AID 647;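 active means luminescence in either replicate above plate mean of wells with a partly effective reference agonist dose plus 3 SD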;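 further: isoproterenol raises cAMP through native beta-adrenoceptor Gs so signal bypasses D1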
* marks the source's active call; other numbers are inactive results; i = inactive; . = no result given; + = active, no number. The list is not random: actives were taken first. Their share in the collection is about 9.3%. Unless noted, no stated cut-off is given here; in the data, active means inhibition above about 30%; inactive means the rest.

SMILES	Ecoli WT expand	D1 allo mod	PostGolgi ctrl	hDAT+cocaine	PostGolgi yeast	tolC growth inh	D1 PAM confirm	D1 ag no DA	Isoprot counter
CCC1(C)Cc2c(c(=O)n(-c3ccccc3)c3ncnc(N)c23)CO1 (stereo not drawn)	-1	5.5*	2	-0.26	10	-14	10848*	.	i
CCn1c(-c2cc3ccccc3cc2O)n[nH]c1=S	-2	.	20	0.5	1	.	.	.	.
COc1ccc2c(C)cc(=O)oc2c1C	3	5.7*	2	-1.3	0	-1	11556*	.	+
CCCc1[nH]nc2c1C(c1cccnc1)C(C#N)=C(N)O2 (stereo not drawn)	-2	6.7*	15	-1.1	16	-11	3948	1664	i
CCSc1nc2c(c(=O)n(C)c(=O)n2C)n1Cc1ccc(Cl)cc1	.	1.7	.	-0.56	.	40	.	.	.
CCc1nnc(NC(=O)CSc2ncc(-c3ccccc3)n2CC)s1	-3	3.5*	22	-0.0026	-2	26	8216*	1656	i
Cn1cnnc1SCNC(=O)C(F)(F)F	-3	-0.58	16	-2.1	14	3	.	.	.
CN(C)S(=O)(=O)Oc1ccsc1C(=O)Nc1cccc(Cl)c1	1	.	22	0.096	-7	.	.	.	.
COc1ccc(-c2n[nH]c(C)c2-c2cnn(-c3ccccc3)c2)c(O)c1	.	.	.	1.7	.	14	.	.	.
CCOc1nc(OCC)nc(N2CCC(C)CC2)n1	15	27*	5	0.51	18	-7	26964*	1528	+
CCOC(=O)c1c(-c2ccccc2)nc2ccccn12	6	.	12	-0.15	5	.	.	.	.
COc1ccc(C2C(C(N)=O)=C(C)Nc3nc(-c4ccccc4Cl)nn32)c(OC)c1 (stereo not drawn)	3	0.11	17	0.68	-6	-2	.	.	.
CCO[C@H]1OC(C(=O)N2CCN(C)CC2)=C[C@@H](c2ccc(Br)cc2)[C@@H]1CCCO	.	.	.	-1.5	.	.	.	.	.
COc1ccc(-c2csc(/C(C#N)=C(\O)CSc3nccn3C)n2)cc1OC	-3	19*	4	0.23	3	2	18552*	1616	+
COC(=O)COc1nsnc1N1CCOCC1	3	2.3*	-1	0.62	23	-12	6088*	.	i
CC(=O)Nc1ccc(OCC(O)CN2CCN(c3cc(Cl)ccc3C)CC2)cc1 (stereo not drawn)	11	0.036	4	2.3	9	33	.	.	.
Cc1ccc(S(=O)(=O)c2cc3c(=O)n4ccccc4nc3n(C)c2=N)cc1	-3	5.3*	32*	.	2	10	13268*	1724	+
COc1cc(OC)cc(C(C)=O)c1	-2	8.5*	0	-0.026	-6	-3	24876*	1768	+
Brc1cc2c(cc1Cn1c(-c3cncs3)nc3ccccc31)OCO2	-3	20*	7	-0.011	16	2	14624*	1768	+
O=C1C(Cl)=C(NCC2CCCO2)C(=O)N1Cc1ccccc1 (stereo not drawn)	-4	4.8*	8	-0.63	14	21	9896*	1724	i
COc1ccc(C2=Nn3c(nnc3-c3ccccc3OC)SC2)cc1OC	1	41*	19	0.21	22	13	31124*	.	+
CC12CC(NC(=O)N1c1cccc(C(=O)N3CCN(c4ccccc4F)CC3)c1)c1ccccc1O2 (stereo not drawn)	6	3.5*	2	0.5	1	15	4916	1480	i
O=C(COc1ccc(S(=O)(=O)N2CCCCC2)cc1)NCc1cccnc1	2	.	-3	-0.025	-13	.	.	.	.
COc1ccc(N2CCN(c3ccc(NC(=O)c4ccc5c(c4)OCO5)cc3C#N)CC2)cc1	2	6.4*	8	0.34	16	-9	5936	.	i
COC(=O)CSc1nc2sc3c(c2c(=O)n1-c1ccccc1)CCN(C)C3	0	17*	7	-0.26	7	-7	10640*	1480	+
SMILES	Ecoli WT expand	D1 allo mod	PostGolgi ctrl	hDAT+cocaine	PostGolgi yeast	tolC growth inh	D1 PAM confirm	D1 ag no DA	Isoprot counter
COC(=O)C1=C(C(=O)OC)[C@@H]2N(C)c3ccc(OC)cc3[C@@]23C[C@@H](C(=O)OC)N=C3N1	.	.	.	0.3	.	.	.	.	.
Cc1nc2cccc(C(=O)NC3CCCCC3)c2o1	4	14*	4	-0.1	22	4	19668*	.	+
COc1ccc(NC(=O)c2ccccc2NC(=O)CSc2ccc(Cl)cc2)cc1	-8	.	-11	-0.17	15	.	.	.	.
CSc1nncc(-c2ccc(F)c(F)c2)n1	2	4.4*	5	0.67	2	-3	11748*	1704	i
O=C(Nc1ccccc1Cl)N1CCN(c2ccc3nnc(-c4ccccc4)n3n2)CC1	5	5.4*	1	0.38	9	17	14068*	.	+
O=C(NCC1CCCO1)c1ccccc1-c1nc(-c2ccc(Cl)cc2)no1 (stereo not drawn)	3	-0.26	2	-1.1	5	16	.	.	.
COc1ccccc1S(=O)Cc1ccc(C(=O)NCCc2ccc(Cl)cc2)o1 (stereo not drawn)	2	-2.8	10	1.5	-9	33	.	.	.
CCOC(=O)CSc1nnnn1-c1cc(OC)c(Cl)cc1OC	-2	.	3	-1.5	5	-18	.	.	.
COc1cc(C2C(C#N)=C(N)Oc3cc(N(C)C)ccc32)cc2c1OCO2 (stereo not drawn)	4	7.3*	18	-1.4	-1	40	15056*	1964	+
Cc1ccc(NC(=O)CC2SC3=NCCN3C2=O)cc1 (stereo not drawn)	7	5.5*	7	1	-4	-5	6908	.	i
COc1ccc(C(=O)COC(=O)CSCc2c(C)noc2C)cc1OC	0	7.6*	16	-0.15	-8	-5	17860*	1868	+
COc1ccc(-c2cc(OC)c3c(C)oc(C)c3c(=O)c2)cc1OC	-10	3.8*	5	0.93	-4	-14	12580*	1500	+
Cc1ccc(S(=O)(=O)N/N=C/c2ccc(OCC(=O)NC(C)C)cc2)cc1	.	.	.	1.3	.	.	.	.	.
CCC(C)(C)n1c(=O)[nH]c2c(c1=O)CCC2	-1	4.3*	4	3*	-2	-22	6624	1544	i
